# Compounds with a hit are over-represented: about 3.1% of the library has one in this group of screens.
# Cneo AK release = causes C. neoformans cell lysis; adenylate kinase release luminescence, 4 h; normalised: neutral wells 0, clomiphene wells 100; lysis activity, % at 15 µM; 0.2% of 360,000 active;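 active = mean lysis activity across replicates of at least 80%, whatever share of replicates individually reach that level; inactive = mean lysis activity below 80%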
#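 Test system: log-phase Cryptococcus neoformans yeast cells; Quantity: yeast cell density of 5 × 10^6 cells/mL; Buffer or medium: YPD; Doses: single compound concentration per well; Timing: 4 h at 37 °C static, read 1 h later; Measured by: AK luminescence; Read-out basis: lysis from increased AK signal; Control set: Clomiphene as positive control.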
# CFTR F508del cor = CFTR F508del correction in bronchial cells | CFBE cells, YFP halide quenching; stimulated with forskolin plus potentiator P3; % fluorescence drop versus neutral controls | activity (quench increase), % at 7.58 µM | 0.36% of 350,000 active;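 active = mean added fluorescence quench of at least 8% versus neutral control, with both replicates also reaching 8%; inconclusive = only one of the mean or replicate conditions met; inactive = mean below 8% and not both replicates reaching 8%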;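 note: cells transiently co-express mutant CFTR-F508del with the halide-sensitive YFP; corrector assay measuring rescue of mutant channel to the surface after 24 h compound exposure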
# HIV Env fusion = HIV envelope-mediated fusion inhibition. HeLa-JRFL Env/CEM21 cell fusion, luciferase. AID 651610. inhibition, % at 12.3 µM. 1.1% of 360,000 active;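 active = mean replicate inhibition score of at least 50 and every replicate individually at or above 50; inconclusive = only one of the two criteria met; inactive = mean below 50 and not all replicates reaching 50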;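 note: 0% = plate neutral controls and 100% = maraviroc near 300 nM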
# INS-1E GSIS act = GLuc luminescence reporter in INS-1E cells, primary screen for activators of glucose-dependent secretion of insulin. 0.61% of 370,000 active. activation, % at 16.6 µM. INS-1E GLuc reporter insulin secretion, 2-3 h;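 active = lowest replicate activation of at least 40%, so every replicate reaches that level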;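 note: 0% = median of neutral control wells and 100% = median of IBMX positive control wells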
# Ecoli rRNA inh = inhibitors of bacterial rRNA selective over humanized ribosomes. E. coli WT GFP vs humanized-ribosome RFP mutants, fluorescence, 24 h; stronger effect = lower value; DMSO median 0, no signal -100. GFP signal change (wild-type ribosome), % (concentration not given with the values). 1.6% of 350,000 active. AID 720706;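 active = significant combined selectivity score with lowered wild-type GFP, culture density cut under 30%, mutant RFP and density less affected; inactive = any of these conditions unmet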
# miR122 inh = inhibitors of miR-122 in Huh7 cells. Huh7 miR-122 Renilla luciferase sensor, 48 h; neutral wells = 0, positive control = 100. activation (reporter increase), % at 12.5 µM. 0.3% of 340,000 active;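 active = mean replicate activation score at least 90 and every replicate individually at or above 90; inconclusive = only one of the two criteria met; inactive = neither criterion met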;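 note: higher luciferase means less miR-122 activity so hits act as miR-122 inhibitors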
# HepG2 tox = cytotoxic compounds in HepG2 cells; shares compounds with Ecoli rRNA inh; AID 743480; activity change, negative = cytotoxicity, unspecified at 26 µM; 30 tested, under 10 active; HepG2 viability, ATP luminescence, 72 h;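 active = compounds whose fitted half-maximal signal-loss concentration is at most twice their highest valid dose; inconclusive = flat curve with 30 to 70% signal loss, or poor fit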
# AID977621 = wild-type E. coli growth inhibition versus H69 humanized strain – H69 mutant RFP, wild-type GFP, cherry-pick, dose response; activity change, negative = inhibition at 50 µM; fluorescence, 24 h; shares compounds with Ecoli rRNA inh; 1,900 tested, under 10 active; AID 977621;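 active = Wild-type ribosome reporter drop at least double the humanized mutant ribosome reporter drop, growth loss under a set limit; inconclusive = no clear call, values can overlap the other calls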;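 note: wild-type GFP and H69 mutant RFP strains grown together 50/50 in each well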
# AID977628 = growth of wild-type and h24-humanized E. coli strains – h24 mutant RFP vs wild-type GFP, cherry-pick, dose response; shares compounds with Ecoli rRNA inh; E. coli WT GFP strain growth, fluorescence, 24 h; activity change, negative = inhibition at 50 µM; 1,900 tested, under 10 active;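 active = compound lowering the normal-ribosome reporter at least twice as much as the humanized-ribosome reporter, growth loss under a set limit; inconclusive = no clear call, values can overlap the other calls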;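 note: wild-type GFP and h24 humanized RFP strains co-cultured 1 to 1 per well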
# Starred values were filed as active, the others as inactive; i = inactive; u = inconclusive; x = no result shown; [ ] = remark or other dose.
SMILES,Cneo AK release,CFTR F508del cor,HIV Env fusion,INS-1E GSIS act,Ecoli rRNA inh,miR122 inh,AID977621,AID977628,others
CCCCc1n(CC(=O)c2ccc(Cl)cc2)c2ccccc2[n+]1C,1.6,-1.4,6.5,5.5,-19.1*,2.3,x,-1.44,
O=C(Nc1ccc(C(=O)c2ccccc2)cc1)c1ccccc1,-1.2,-2.3,-31.6,-5.8,-21.5*,x,-3.31,x,
CCN(c1ccccc1)S(=O)(=O)c1ccc(OC)c(NC(=O)C2CC(=O)N(Cc3ccccc3)C2)c1 (centres undefined),x,-2.3,27.8,-38.9,-31.3*,-2.3,x,u,
Cc1ccc2oc(C(=O)N(C)Cc3ccc(C)o3)c(C)c2c1,-3.9,-2.2,-4.9,-37.3,-29.8*,2.5,-5.21,-3.37,
O=C(C[C@@H]1CC[C@@H]2[C@H](COC[C@@H](O)CN2Cc2cc(F)ccc2F)O1)NCc1ccc(Oc2ccccc2)cc1,-0.9,3.4,x,-16.3,i,-2.8[16.7 µM],x,x,
Cc1cccc(C(=O)NCC(=O)N2CC=C(c3ccccc3)CC2)c1,0.0,-1.0,-1.0,-4.6,-30.5*,-6.7,0.374,u,
COc1cc(OC)cc(-c2nc3ccccc3c(=O)n2OC(=O)c2ccc(C)c(C)c2)c1,x,9.1*,-1.9,-5.5,-22.1*,x,-8.26,-3.66,
CC1(c2ccc3ccccc3c2)NC(=O)N(CC(=O)N2CCN(c3ccccc3O)CC2)C1=O (centres undefined),-2.5,2.4,14.9,-4.2,-19.6*,-4.2,-4.59,-6.53,
O=C(Nc1ccccc1F)N1C[C@@H]2[C@H](c3ccccc31)[C@H](CO)N2C(=O)c1ccccn1,10.7,5.0,x,-1.5,-33.8,-12.2[16.7 µM],x,x,
C[C@@H]1CCCCO[C@@H](CN(C)C(=O)Nc2cccc3ccccc23)[C@H](C)CN([C@H](C)CO)C(=O)c2cc(NC(=O)Nc3ccc4c(c3)OCO4)ccc2O1,-0.1,2.3,-8.5[16.7 µM],7.7,0.5,-4.2[16.7 µM],x,x,
Cc1nc(SCC(=O)c2cc3ccccc3oc2=O)c(C#N)c(C)c1C(=O)Nc1ccccc1,x,x,6.3,41.5,x,x,x,x,
O=C(O)c1ccc(Nc2ncnc3scc(-c4ccccc4)c23)cc1,x,2.6,-10.4,0.6,7.7,-5.3,x,x,
COCC(=O)N1CC(=O)N2[C@H](C1)[C@H](c1ccc(-c3ccncc3)cc1)[C@@H]2CO,x,-1.7,x,7.5,2.9,x,x,x,
COc1ccc(OC)c(NC(=O)COC(=O)C2CCN(C(=O)c3ccc(Cl)cc3)CC2)c1,x,2.1,3.8,-16.0,-26.6*,x,-7.74,x,
Cc1cccc(-c2noc(-c3ccccc3C(=O)NCc3ccco3)n2)c1,-4.0,-0.6,-1.5,-22.9,-33.3*,-7.5,-17.2,-14.2,
Cn1c(CC2C(=O)Nc3ccc(Br)cc32)nc2ccccc2c1=O (centres undefined),-0.8,2.1,x,-34.9,-28.8*,x,-1.92,3.71,
S=C(Nc1ccccc1)N1CCN(c2ccccn2)CC1,x,0.7,1.2,2.7,-3.2,x,x,x,
O=[N+]([O-])c1ccc(NCCNCCOc2nonc2-c2ccccc2)c([N+](=O)[O-])c1,2.1,-0.4,4.7,5.1,-21.0*,-9.4,5.63,-0.84,
CC(CCC(=O)O)C1CC[C@@]2(C)C3C(=O)CC4C(C)(C)C(O)CC[C@]4(C)C3C(=O)C[C@]12C (some centres undefined),6.4,-0.9,0.1,-1.6,-21.5*,5.9,-19.9,x,
CN(C(=O)COc1ccccc1C(=O)NCCOc1ccccc1)c1ccccc1,x,x,11.6,-58.2,-19.0*,x,-9.1,x,
Cc1ccc(S(=O)(=O)Nc2ccc3c(c2)CC(=O)N([C@H](C)CO)C[C@@H](C)[C@@H](CN(C)C(=O)Nc2c(C)noc2C)O3)cc1,-1.5,2.0,0.5[16.7 µM],-4.3,0.0,-5.1[16.7 µM],x,x,
O=C(O)CSc1nnc(-c2ccc(Cl)cc2Cl)n1-c1ccc(Br)cc1,6.9,x,-17.3,x,-29.9*,3.1,-15.7,x,
Cc1cc2nc(-c3cc(N4CCOCC4)ccc3[N+](=O)[O-])ccn2n1,6.6,-0.9,-3.3,-3.7,2.1,-2.2,x,x,
CN(C)CC(=O)Nc1ccc2c(c1)[C@@H]1C[C@@H](CC(=O)NCc3cccnc3)O[C@@H](CO)[C@@H]1O2,-6.5,-0.1,x,3.0,4.3,6.6[16.7 µM],x,x,
CC(CNc1ccc(Cl)cc1)(CNc1ccc(Cl)cc1)[N+](=O)[O-],-1.3,2.4,32.1,-29.9,-20.3*,-7.7,u,u,HepG2 tox=16.3
SMILES,Cneo AK release,CFTR F508del cor,HIV Env fusion,INS-1E GSIS act,Ecoli rRNA inh,miR122 inh,AID977621,AID977628,others
C[C@H]1CN([C@@H](C)CO)C(=O)c2cc(/C=C/c3ccccc3)cnc2O[C@H]1CN(C)C(=O)c1ccc(F)cc1,-5.6,-4.6,-0.7[16.7 µM],-18.1,-15.9,-4.8[16.7 µM],x,x,
CO[C@H]1CN(C)C(=O)c2ccc(NC(=O)NC(C)C)cc2OC[C@@H](C)N(C(=O)CC2CC2)C[C@H]1C,-2.4,-0.5,5.9[16.7 µM],9.2,-0.1,x,x,x,
Cc1ccc(OCC(O)CN2CCN(c3ccccn3)CC2)c(C)c1 (centres undefined),x,1.2,2.9,-11.3,-17.3*,x,x,u,
COc1cccc(-c2ccc(SCc3ccccn3)nn2)c1,x,0.4,-29.3,29.1,-22.6*,x,x,u,
CC(C)OCCCNC(=O)c1ccc(CS(=O)(=O)c2cccc(C(F)(F)F)c2)o1,-0.9,0.1,14.2,-10.1,-19.2*,5.6,-12.6,u,
CCCN1C(=O)C(O)(c2c(C)[nH]c3ccccc23)c2ccccc21 (centres undefined),-6.7,1.2,18.6,-10.9,-18.3*,-0.1,-4.71,-5.56,
COc1ccccc1NC(=O)COC(=O)Cc1c[nH]c2ccccc12,1.2,-2.9,10.9,18.4,-17.2*,x,4.39,-4.53,
Cc1cccc(-c2ccc([C@@H]3[C@@H](CO)N4CCCCN(S(=O)(=O)c5ccccc5C)C[C@@H]34)cc2)c1,107.6*,-3.5,x,7.6,2.1,16.7[16.7 µM],-5.11,-2.24,
O=C(NC[C@H]1[C@H](c2ccccc2)[C@@H](CO)N1C(=O)C1CCC1)NC1CCCC1,-1.2,1.8,x,4.1,-0.5,0.0[16.7 µM],x,x,
C[C@H]1CN([C@@H](C)CO)C(=O)c2cccc(NC(=O)NC3CCCCC3)c2O[C@H]1CN(C)Cc1ccc(Cl)c(Cl)c1,1.0,2.1,-72.3[16.7 µM],-49.5,-6.8,73.4[16.7 µM],x,x,
Cc1sc(NC(=O)CN2CCOCC2)nc1-c1ccc2c(c1)CCN2S(=O)(=O)c1ccccc1,-0.6,5.3,x,1.1,-20.8*,1.8,-20.8,x,
O=C(C[C@H]1CC[C@@H](NC(=O)Nc2cc(F)ccc2F)[C@H](CO)O1)NCc1ccncn1,0.2,-0.2,-9.4[16.7 µM],8.8,-3.7,x,x,x,
COc1cc(OC)cc(C(=O)Nc2ccc(S(=O)(=O)Nc3cnc4ccccc4n3)cc2)c1,-2.0,-1.8,1.8,55.4,-43.6*,13.2,-1.62,x,

# Bioassay records: PubChem, Broad Institute
